Where “and” joins values, the source holds several entries; their conditions need not be identical. Equal entries are not always repeated. Calls of active or inactive are those of the source. The calls are words filed in the database; no cut-off is given here.
Tests used:
[1] = molecular target: T1, Fatty-acid amide hydrolase 1 (Homo sapiens, UniProt O00519); test: Reversible inhibition of human recombinant FAAH assessed as hydrolysis of [3H]-AEA after 10 mins by liquid scintillation counting
T1 sequence (O00519 whole entry): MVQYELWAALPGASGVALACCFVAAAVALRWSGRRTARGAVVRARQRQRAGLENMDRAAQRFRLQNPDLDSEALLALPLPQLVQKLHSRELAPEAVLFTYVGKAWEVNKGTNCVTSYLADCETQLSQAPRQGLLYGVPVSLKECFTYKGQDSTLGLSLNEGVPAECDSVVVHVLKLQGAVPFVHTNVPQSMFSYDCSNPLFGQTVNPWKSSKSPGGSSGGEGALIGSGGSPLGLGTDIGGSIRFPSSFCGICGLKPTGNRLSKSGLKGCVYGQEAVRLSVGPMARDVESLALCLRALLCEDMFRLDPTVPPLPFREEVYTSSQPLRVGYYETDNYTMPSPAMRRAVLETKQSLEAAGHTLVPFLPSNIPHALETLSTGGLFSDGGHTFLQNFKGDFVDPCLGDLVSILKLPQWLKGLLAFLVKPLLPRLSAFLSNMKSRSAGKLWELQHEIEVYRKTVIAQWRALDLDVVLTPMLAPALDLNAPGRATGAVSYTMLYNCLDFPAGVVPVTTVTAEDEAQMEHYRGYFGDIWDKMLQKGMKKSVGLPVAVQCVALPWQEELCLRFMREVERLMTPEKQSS
Procedure, shortened: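 In-house recombinant human FAAH (6 μg) in 10 mM Tris-HCl, 1 mM EDTA, 0.1% (w/v) BSA, pH 7.4. Compound in DMSO, or DMSO alone, with [3H]-AEA (2 μM final, 50,000 dpm) for 10 min at 37 °C. Stopped on ice with chloroform/methanol (1:1). Aqueous phase counted for [3H]-ethanolamine; buffer-only blank subtracted. IC50 from three independent experiments in duplicate.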

[2] = Metabolic stability of the compound in mouse liver homogenate assessed as compound hydrolysis at 10^-5 M after 90 mins by HPLC/MS analysis; assay type: ADME, tissue-based; details: read-out: Drug metabolism
Procedure, shortened: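 Mouse liver homogenised in Tris buffer pH 7.4 and spun at 800g for 15 min; supernatant used (22.5 μg/tube). Compound incubated in TE buffer (10 mM Tris-HCl, 1 mM EDTA, 0.1% BSA, pH 7.4) for 90 min at 37 °C. Proteins removed and supernatant concentrated. HPLC/MS followed the parent [M+H]+ AUC against an internal standard, normalised to boiled homogenate. Mean ± SEM, 3 experiments in duplicate.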

[3] = molecular target: T2, Fatty-acid amide hydrolase 1 (Mus musculus) (UniProt O08914); test: Activity of mouse liver homogenate FAAH assessed as compound hydrolysis at 10^-5 M after 90 mins by HPLC/MS analysis in presence of PF-750; assay type: tissue-based
T2 sequence (whole entry): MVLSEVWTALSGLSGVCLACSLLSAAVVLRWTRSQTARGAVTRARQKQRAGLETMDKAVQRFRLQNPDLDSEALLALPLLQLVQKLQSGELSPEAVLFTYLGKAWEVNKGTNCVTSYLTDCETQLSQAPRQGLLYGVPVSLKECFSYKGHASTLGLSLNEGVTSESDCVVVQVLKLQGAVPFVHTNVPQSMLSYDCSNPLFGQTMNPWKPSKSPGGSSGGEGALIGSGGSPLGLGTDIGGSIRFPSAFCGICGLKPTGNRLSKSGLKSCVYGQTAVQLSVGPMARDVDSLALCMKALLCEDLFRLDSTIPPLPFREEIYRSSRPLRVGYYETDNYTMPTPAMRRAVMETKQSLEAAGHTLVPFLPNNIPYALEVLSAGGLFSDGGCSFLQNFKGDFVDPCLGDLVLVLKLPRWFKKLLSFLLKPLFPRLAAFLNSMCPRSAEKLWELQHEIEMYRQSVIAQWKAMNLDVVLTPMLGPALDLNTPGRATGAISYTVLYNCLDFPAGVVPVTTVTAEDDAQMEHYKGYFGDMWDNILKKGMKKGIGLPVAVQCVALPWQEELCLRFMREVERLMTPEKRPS
Procedure, shortened: (§1)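 Mouse liver homogenate (800g supernatant from Tris pH 7.4; 22.5 μg/tube) incubated with compound in TE buffer (10 mM Tris-HCl, 1 mM EDTA, 0.1% BSA, pH 7.4), 37 °C, 90 min, with or without preincubation with FAAH inhibitor (5.10^-5 M). Parent and ring-opened product measured by HPLC/MS as AUC ratio to internal standard, normalized to heat-inactivated homogenate. Three independent experiments in duplicate.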

[4] = molecular target: T3, Fatty-acid amide hydrolase 1 (Homo sapiens) (UniProt O00519); test: Activity of human recombinant FAAH assessed as compound hydrolysis at 10^-5 M after 90 mins by HPLC/MS analysis in presence of PF-750
T3 sequence (whole entry): T1 sequence (O00519 whole entry)
Procedure, shortened: (§2)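 Recombinant human FAAH (90 μg/tube), made in-house, incubated with compound in TE buffer (10 mM Tris-HCl, 1 mM EDTA, 0.1% w/v BSA, pH 7.4) at 37 °C for 90 min, with or without preincubation with FAAH inhibitor at 5.10^-5 M. Proteins precipitated by centrifugation and supernatant concentrated. Parent [M+H]+ quantified by HPLC/MS as AUC ratio to internal standard, normalized to boiled-enzyme blank. Three independent experiments in duplicate.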

[5] = molecular target: T3, Fatty-acid amide hydrolase 1 (Homo sapiens); test: Activity of human recombinant FAAH assessed as compound hydrolysis at 10^-5 M after 90 mins by HPLC/MS analysis in presence of URB-597; procedure, shortened: as §2
[6] = molecular target: T2, Fatty-acid amide hydrolase 1 (Mus musculus); test: Activity of mouse liver homogenate FAAH assessed as compound hydrolysis at 10^-5 M after 90 mins by HPLC/MS analysis in presence of URB-597; assay type: tissue-based; procedure, shortened: as §1
[7] = molecular target: T3, Fatty-acid amide hydrolase 1 (Homo sapiens); test: Activity of human recombinant FAAH assessed as compound hydrolysis at 10^-5 M after 90 mins by HPLC/MS analysis; procedure, shortened: as §2
[8] = molecular target: T1, Fatty-acid amide hydrolase 1; test: Irreversible inhibition of human recombinant FAAH assessed as hydrolysis of [3H]-AEA after 10 mins by liquid scintillation counting
[9] = molecular target: T2, Fatty-acid amide hydrolase 1 (Mus musculus); test: Activity of mouse liver homogenate FAAH assessed as compound hydrolysis at 10^-5 M after 90 mins by HPLC/MS analysis; assay type: tissue-based; procedure, shortened: as §1

Row | SMILES | IC50 ([1]; read-out: IC50) | IC50 ([1]; read-out: pIC50 (converted)) | metabolised at 1.5 h, 10 µM [2] | Activity [3] | Activity [4] | Activity [5] | Activity [6] | Activity [7] | other results
1 | C=CCCCN1C[C@@H]([C@@H](C)OC(=O)CCCc2ccccc2)C1=O | 82.8 µM | 83.2 µM |  |  |  |  |  |  | 
2 | C=CCCC(=O)N1C[C@@H]([C@@H](C)OC(=O)CCCc2ccccc2)C1=O |  |  | > 80% |  |  |  |  |  | pIC50 [1]: 8.27
3 | C=CCCC(=O)N1C[C@@H]([C@@H](C)OCCCCc2ccccc2)C1=O |  |  | > 80% | Active | inactive | inactive | inactive | inactive | IC50 [8]: 0.008 µM and 0.00813 µM
4 | C=CCCC(=O)N1CC([C@@H](C)OCCCCc2ccccc2)C1 | 2.9 µM | 2.88 µM |  |  |  |  |  |  | 
5 | CCCCC/C=C\C/C=C\C/C=C\C/C=C\CCCC(=O)NCCO |  |  |  | inactive | inactive | inactive | inactive | Active | Activity [9]: Active

From ChEMBL document CHEMBL2150943, “SAR and LC/MS studies of β-lactamic inhibitors of human fatty acid amide hydrolase (hFAAH): evidence of a nonhydrolytic process” (J Med Chem, 2011)
